# Experimental data: PubChem BioAssay AID588760 (Johns Hopkins Ion Channel Center, 2011)
# Active and inactive are the calls of the source.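 The calls were made as follows: active = fitted dose response curve and peak inhibition of the Kir2.1 potassium channel above 30% at some dose; inactive = no dose response or no inhibition at any dose.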
# Molecular target: Inward rectifier potassium channel 2 (Mus musculus) (UniProt P35561)
# Assay: Kir2.1 channel inhibition, specificity check, SAR follow-up, selectivity assay for KCNK9 inhibitor project, cell-based, FluxOR thallium flux, CRC round 3 (AID 588760)
# Outline: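 Assay system: FluxOR-loaded Kir2.1 HEK293 cells; Also added: K2SO4/Tl2SO4 stimulus; Replicates: at least duplicate measurements per concentration; Measured by: kinetic fluorescence of thallium-sensitive dye; Incubation: dye loading 90 min RT, compound 20 min RT pre-stimulus.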
# Inward rectifier potassium channel 2 (Mus musculus), sequence (P35561 whole entry, looked up): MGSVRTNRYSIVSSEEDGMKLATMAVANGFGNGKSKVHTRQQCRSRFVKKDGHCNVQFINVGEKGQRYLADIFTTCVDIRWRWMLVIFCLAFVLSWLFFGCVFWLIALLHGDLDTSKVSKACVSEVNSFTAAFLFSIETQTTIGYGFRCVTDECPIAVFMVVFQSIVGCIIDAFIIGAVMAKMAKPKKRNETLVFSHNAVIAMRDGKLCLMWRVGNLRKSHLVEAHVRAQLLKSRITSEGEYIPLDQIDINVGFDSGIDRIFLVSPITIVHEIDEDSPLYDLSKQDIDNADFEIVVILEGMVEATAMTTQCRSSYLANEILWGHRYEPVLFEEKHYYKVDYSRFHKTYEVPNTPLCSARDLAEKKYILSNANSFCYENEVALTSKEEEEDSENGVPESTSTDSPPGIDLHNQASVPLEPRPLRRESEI
row,Structure (SMILES),outcome
1,C[C@H](C1CCCCC1)n1c(-c2ccco2)n[nH]c1=S,inactive
2,C[C@@H](C1CCCCC1)n1c(-c2ccco2)n[nH]c1=S,inactive
3,COc1ccc(C(=O)CSc2nnc(-c3ccco3)n2C(C)C2CC3CCC2C3)cc1OC (stereo unspecified),inactive
4,CC(C1CC2CCC1C2)n1cnnc1-c1ccco1 (stereo unspecified),inactive
5,COc1cccc(-c2nnc(S(C)(=O)=O)n2C(C)C2CC3CCC2C3)c1 (stereo unspecified),inactive
6,CC(C1CC2CCC1C2)N(C)C(=O)c1ccco1 (stereo unspecified),inactive
7,COc1ccc(CCSc2nnc(-c3ccco3)n2C(C)C2CC3CCC2C3)cc1OC (stereo unspecified),inactive
8,CC(C1CC2CCC1C2)n1c(-c2cccs2)n[nH]c1=S (stereo unspecified),inactive
9,CC(c1cccc2ccccc12)n1c(-c2ccco2)n[nH]c1=S (stereo unspecified),inactive
10,CC(C)c1ccccc1C(=O)Nc1cccc(NC(=O)c2ccccc2OC(F)(F)F)c1,inactive
11,CC(C1CC2CCC1C2)n1c(SC(F)F)nnc1-c1ccco1 (stereo unspecified),inactive
12,CC(CCC1CCCC1)n1c(-c2ccco2)n[nH]c1=S (stereo unspecified),inactive
13,COc1ccccc1C(=O)Nc1cccc(NC(=O)c2cccc3ccccc23)c1,inactive
14,S=c1[nH]nc(-c2ccco2)n1C1CC2CCC1C2 (stereo unspecified),inactive
15,S=c1[nH]nc(-c2ccco2)n1CC1CC2CCC1C2 (stereo unspecified),inactive
16,CC(C1CC2CCC1C2)n1c(SCC(=O)c2ccc(Cl)c(Cl)c2)nnc1-c1ccco1 (stereo unspecified),inactive
17,CC(C1CC2CCC1C2)n1c(-c2ccco2)n[nH]c1=S (stereo unspecified),inactive
18,CC(C)Oc1ccccc1C(=O)Nc1cccc(NC(=O)c2ccccc2OC(F)(F)F)c1,inactive
19,CC(C1CC2CCC1C2)n1c(-c2ccccn2)n[nH]c1=S (stereo unspecified),inactive
20,COc1cccc(-c2n[nH]c(=S)n2C(C)C2CC3CCC2C3)c1OC (stereo unspecified),inactive
21,CC(C1CC2CCC1C2)n1c(-c2ccncc2)n[nH]c1=S (stereo unspecified),inactive
